Experimental data pooled from the literature.
Lines come from different studies, so protocols differ.
Target: Citron Rho-interacting kinase (CIT, Homo sapiens, UniProt O14578)

| Compound | read-out | technique | concentration | remaining binding |
| --- | --- | --- | --- | --- |
| C[C@@H](c1cccc(C#N)c1)n1cc(Cl)cc(C(N)=O)c1=N | cell-free assay | competition with immobilised ligand | 1 µM | 100% |
| C[C@H]1CCN(c2nccc(-c3cnn4ncccc34)n2)C1 | binding |  | 1 µM | 69% |
| CC(=O)c1c(NS(C)(=O)=O)c2cc(-c3ccc(Cl)cc3)c(-c3ccc(Cl)cc3Cl)nc2n(C)c1=O | cell-free assay | competition with immobilised ligand | 1 µM | 96% |
| CC1CCCN1c1nccc(-c2cnn3ncccc23)n1 (stereo not shown) | binding |  | 1 µM | 82% |
| O=C(c1ccc(Nc2ncc(Cl)c(-c3ccc(Cl)s3)n2)cc1)N1CCC(N2CCCC2)CC1 | binding | competition with immobilised ligand | 1 µM | 30% |
| CN(C)c1nccc(-c2cnn3ncccc23)n1 | binding |  | 1 µM | 86% |
| CCC(=O)N[C@H]1CC[C@@H](C(=O)N(C)c2ccc(-c3nc4ccccc4o3)cc2)C1 | cell-free assay | competition with immobilised ligand | 1 µM | 99% |
| N[C@H]1CCN(c2nccc(-c3cnn4ncccc34)n2)C1 | binding |  | 1 µM | 100% |
| O=C(NCC1CCOCC1)c1n[nH]cc1NC(=O)c1c(F)cccc1F | binding | competition with immobilised ligand | 1 µM | 100% |
| O=C(NCCCN1CCOCC1)c1ccc(Nc2nccc(-c3cc4ccccc4s3)n2)cc1 | binding | competition with immobilised ligand | 1 µM | 77% |
| COc1ncc2cc3ccccc3nc2c1C#N | cell-free assay | competition with immobilised ligand | 5 µM | 40% |
| CS(=O)(=O)c1cc(C2(NC(=O)c3cncc4c3cnn4-c3ccc(F)cc3)CC2)ccn1 | cell-free assay | competition with immobilised ligand | 1 µM | 100% |
| Nc1ncc2c(n1)-c1c([nH]c3ccc(C#CC4CC4)cc13)CCCC2 | binding | competition with immobilised ligand | 1 µM | 88% |
| O=C(c1ccc(Nc2ncc(Cl)c(-c3cc4ccccc4s3)n2)cc1)N1CCC(N2CCCC2)CC1 | binding | competition with immobilised ligand | 1 µM | 30% |
| CS(=O)(=O)N1CCCC(NC(=O)[C@H](CCC2CCCCC2)NC(=O)c2ccc(CNC(=O)c3cnc4ccccn34)cc2)C1 (stereo partly shown) | cell-free assay | competition with immobilised ligand | 0.1 µM | 100% |
| COc1ccnn2ncc(-c3ccnc(N(C)C)n3)c12 | binding |  | 1 µM | 95% |
| COc1cnc(Nc2cccc(S(N)(=O)=O)c2)nc1N1CCN(c2ccccc2)CC1 | binding | competition with immobilised ligand | 1 µM | 100% |
| COc1cccc(CNC(=O)c2nc3scc(COCc4ccc(C(=O)O)cc4)c3c(=O)[nH]2)c1 | cell-free assay | competition with immobilised ligand | 1 µM | 100% |
| CN(C)c1ncc(F)c(-c2cnn3ncccc23)n1 | binding |  | 1 µM | 100% |
